Laboratory results as given in article PMC6034581 (Neoplasia (New York, N.Y.), 2018).

Experiments:
C4-2 cells = assay: MTS cell proliferation assay of in vitro cytotoxicity; type: cell-based; settings: Homo sapiens, C4-2, 72 h, read-out: half minimal inhibitory concentration (IC50)
In short: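 AR-positive human prostate cancer C4-2 cells exposed for 72 hours to individual flavonoids or to a defined three-flavonoid mixture (molar ratio 1:1:2) across graded concentrations. Viability read by MTS cell proliferation assay; IC50 taken from the dose-effect curves. Data represent three or more independent experiments.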

rats = settings: cited from earlier work
[1] = Pharmacokinetics and bioavailability of ProFine ingredients; type: in vivo, Sprague-Dawley rats; settings: ProFine 100 mg/kg oral gavage, rat plasma
humans = settings: up to 1000 mg daily for several months; cited from earlier work

O=c1cc(-c2ccc(O)c(O)c2)oc2cc(O)cc(O)c12 [luteolin]
IC50 (C4-2 cells): 114 µM
acute oral toxicity (LD50) (rats): > 5000 mg/kg
maximum plasma concentration [1]: 0.44 µM

O=c1c(O)c(-c2ccc(O)c(O)c2)oc2cc(O)cc(O)c12 [quercetin]
adverse effects of human daily intakes (humans): no adverse effects
